Compound activity (PubChem BioAssay)
Compounds with a hit are over-represented: about 2.9% of the library has one in this group of screens.
core dimer inh – blocks dimerization of HCV core protein | TR-FRET GST/Flag-core106 dimerization, 1536-well | inhibition, % at 5 µM | 0.33% of 300,000 active | AID 1899;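 active = inhibition above the mean of all tested compounds plus 3 SD, set per screening campaign, cut at about 45% in these data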
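System: GST-tagged and Flag-tagged HCV core protein residues 1-106 / Input: core106 proteins, GST 13.5 nM and Flag 17 nM / Buffer or medium: KF-containing HEPES buffer, pH 7.45, DTT, CHAPS, BSA / Probe or stimulus: Eu-anti-GST and XL665-anti-Flag labelled anti-tag antibodies / Schedule: 4 h, 22.5 °C incubation / Technique: TR-FRET 671 and 617 nm emission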
APOBEC3G inh – APOBEC3G (human) deaminase inhibition; recombinant A3G, ssDNA deamination FAM/TAMRA fluorescence; inhibition, % at 20 µM; AID 493012; 0.28% of 330,000 active;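 active = inhibition of at least 40% at 20 µM, with no more than 30% in the related APOBEC3A deaminase screen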;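 also: plate controls were DMSO wells with A3G for no effect and wells lacking A3G enzyme for full effect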
ABHD5-PLIN5 inh – inhibitors of human ABHD5-perilipin-5 interaction; Split G. princeps luciferase complementation, luminescence, 4 h; AID 602281; inhibition, % at 4 µM; 0.78% of 360,000 active;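 active = inhibition above the mean inhibition across every tested compound plus 3 SD, cut at about 22% in these data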;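 also: 0% = DMSO only wells and the 100% control is not disclosed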
Target sequence (Q00G26 whole entry, looked up): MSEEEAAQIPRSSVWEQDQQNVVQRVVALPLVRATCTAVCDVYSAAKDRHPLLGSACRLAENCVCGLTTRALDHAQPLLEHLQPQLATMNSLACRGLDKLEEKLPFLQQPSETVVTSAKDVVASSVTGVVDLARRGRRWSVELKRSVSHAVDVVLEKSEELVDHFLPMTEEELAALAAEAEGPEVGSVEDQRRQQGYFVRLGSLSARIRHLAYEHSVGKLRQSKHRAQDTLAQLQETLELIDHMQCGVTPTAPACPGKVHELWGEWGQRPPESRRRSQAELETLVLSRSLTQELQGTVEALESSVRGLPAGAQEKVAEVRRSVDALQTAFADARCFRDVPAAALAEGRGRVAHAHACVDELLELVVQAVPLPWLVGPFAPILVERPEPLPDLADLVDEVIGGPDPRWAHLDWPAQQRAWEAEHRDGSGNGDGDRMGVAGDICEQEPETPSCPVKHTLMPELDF
Target sequence (Q8WTS1 whole entry, looked up): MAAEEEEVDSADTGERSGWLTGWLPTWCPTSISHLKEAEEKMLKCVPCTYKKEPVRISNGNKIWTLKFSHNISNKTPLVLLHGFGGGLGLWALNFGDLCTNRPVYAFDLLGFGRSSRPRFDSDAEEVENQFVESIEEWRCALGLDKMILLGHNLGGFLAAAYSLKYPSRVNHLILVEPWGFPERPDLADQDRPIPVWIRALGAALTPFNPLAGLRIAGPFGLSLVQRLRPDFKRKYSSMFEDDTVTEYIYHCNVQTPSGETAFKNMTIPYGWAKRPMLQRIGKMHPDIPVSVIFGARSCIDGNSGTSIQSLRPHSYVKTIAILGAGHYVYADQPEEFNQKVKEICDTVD
NS3 helicase inh – HCV NS3 helicase inhibition | NS3 helicase DNA unwinding, Cy5 molecular beacon fluorescence | inhibition, % at 10.9 µM | 0.56% of 290,000 active | AID 1800;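 active = inhibition above the mean of all tested compounds plus 3 SD, set per campaign, cut at about 35% in these data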;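 also: 0% = DMSO wells and 100% = thioflavine S control wells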
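Compound dosing – single dose, 10.9 µM nominal final, DMSO 0.8% final · System – NS3 helicase fragment of HCV · Buffer or medium – MOPS pH 6.5, MgCl2, DTT, Tween20, BSA · Signal – Cy5 beacon fluorescence read at start and 1 h · Also added – annealed dual-labelled DNA beacon duplex, ATP-started · Schedule – 1 h at 25 °C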
PRMT1 FP inh – blocks human protein arginine methyltransferase 1. recombinant PRMT1, activity-based probe fluorescence polarization. inhibition, % at 2.79 µM. 1.3% of 370,000 active. AID 652257;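 active = inhibition above about 21% made by adding two undisclosed values, limit read from the data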
APOBEC3A inh – human APOBEC3A DNA deaminase inhibition. P31941. recombinant A3A, FAM/TAMRA ssDNA deamination fluorescence. inhibition, % at 20 µM. 0.41% of 330,000 active;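 active = at least 40% inhibition at 20 µM here, with at most 30% in a related deaminase screen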;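 also: plate controls were A3A with DMSO for no effect and wells lacking A3A enzyme for full effect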
NS3 helicase cf – confirmation of Hepatitis C virus NS3 helicase inhibitors; AID 1943; shares compounds with NS3 helicase inh; inhibition, % at 10.9 µM; 31% of 1,600 active; NS3 helicase DNA unwinding, Cy5 molecular beacon fluorescence;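 active = inhibition above the mean of all tested compounds plus 3 SD, cutoff set per campaign, cut at about 36% in these data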
FID counter trip – counter-screen for HCV NS3 helicase inhibitors: DNA intercalator displacement; shares compounds with NS3 helicase inh; DNA fluorescent intercalator displacement, fluorescence; inhibition, % at 7.9 µM; 4% of 1,600 active; AID 1945; in the data active = inhibition above about 37%;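 also: 0% = vehicle and 100% = reference compound; higher means more displacement of ethidium bromide from the DNA hairpin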
DNA FID DR – displaces fluorescent intercalator from DNA, HCV helicase counter-screen; 120 tested, under 10 active; AID 2172; IC50, µM; shares compounds with NS3 helicase inh; fluorescent intercalator displacement from DNA, fluorescence; call rule not given here
* hit, by the source's call; . = not tested or not shown.

SMILES	core dimer inh	APOBEC3G inh	ABHD5-PLIN5 inh	NS3 helicase inh	PRMT1 FP inh	APOBEC3A inh	NS3 helicase cf	FID counter trip	others
CCOc1ccc(/C(O)=C2/C(=O)C(=O)N(c3nc(C)c(C)s3)C2c2ccco2)cc1 (stereo not drawn)	15	1	-4	51*	2	5	55*	19	DNA FID DR=>79
O=C1/C(=C\c2ccccn2)SC(=S)N1c1ccc(S(=O)(=O)Nc2nccs2)cc1	15	-4	-15	36*	5	-1	-17	25
Cc1ccc(N(C(=O)c2csnn2)C(C(=O)NC2CCCC2)c2ccncc2)c(C)c1 (stereo not drawn)	-3	3	-7	39*	-5	-4	-7	-8
Cc1ccc(N=C2NC(=O)/C(=C/C=C/c3ccco3)S2)cc1	59*	.	18	114*	23*	.	9	3
Cc1ccc(-c2nc3ncccn3c2NC2CCCC2)o1	-13	-6	-3	2	1	-2	.	.
O=C(Cn1cnc(S(=O)(=O)N2CCCC2)c1)Nc1cccc(F)c1	-7	-2	3	3	2	-2	.	.
CC(C)COC(=O)N(C)C[C@@H]1OCc2cnnn2CCCC(=O)N([C@@H](C)CO)C[C@H]1C	.	.	9	.	0	.	.	.
C[C@H]1[C@@H](OC(=O)Nc2cccc(C(F)(F)F)c2)CC[C@@]23CCCN2C(=O)CCC[C@@H]13	.	.	.	.	3	.	.	.
O=C(O)c1ccccc1N1C(=O)C2C3c4ccccc4C(Br)(c4ccccc43)C2C1=O (stereo not drawn)	2	-6	-6	40*	-2	2	42*	-21
Cc1nn(CC(=O)NCCc2ccco2)c(=O)c2nn(-c3ccccc3)c(C)c12	38	7	10	48*	6	6	8	-7
CCC(C(=O)NCc1ccncc1)c1ccccc1 (stereo not drawn)	-8	-11	-7	-4	1	-2	.	.
COc1ccc(-c2ccc(-c3nnn(CC(C)=O)n3)cc2)cc1	-20	-4	6	2	5	-2	.	.
Fc1ccc(/C=C2\CCCC3=C2Nc2ncnn2C3c2ccc(F)cc2)cc1 (stereo not drawn)	7	0	17	-3	2	-2	.	.
Cc1cccn2c(=O)c3cc(C(=O)NC4CCCC4)c(=N)n(C4CCCCC4)c3nc12	-16	4	2	40*	-3	5	-14	18
CC(NC(=O)COC(=O)C1CCN(c2ccc(C(F)(F)F)cn2)CC1)c1ccc(Br)cc1 (stereo not drawn)	-5	4	-7	-14	-3	4	.	.
CC(C)CC(=O)Nc1nnc(S(=O)(=O)N(C)Cc2ccco2)s1	-7	0	3	55*	.	5	-3	10
CN(Cc1ccccc1)C(=O)c1[nH]cnc1C(=O)Nc1ccccc1F	.	.	-3	.	0	.	.	.
COCCN1C(=O)C(=O)/C(=C(/O)c2ccc(S(=O)(=O)N3CCOCC3)cc2)C1c1cccc([N+](=O)[O-])c1 (stereo not drawn)	1	-2	-6	7	.	-5	.	.
COc1ccc(OCc2cc(C(=O)NC3CCOC(C)(C)C3)no2)c2ccccc12 (stereo not drawn)	12	3	5	47*	5	2	-19	-35
COc1cccc(C(=O)N/N=C/c2ccc(OC)c(COc3ccccc3C(N)=O)c2)c1	2	-2	1	43*	1	1	-12	-41
CC(C)NC(=O)CSc1nc(N)c(NC(=O)c2ccccc2F)c(=O)[nH]1	-9	-3	1	65*	3	-1	-3	-2
CCN(CC)C(=O)CSc1ncnc2c1nnn2-c1ccc(OC)cc1	-3	-6	2	-2	.	-3	.	.
CCOC(=O)c1c(NC(=O)CN2C(=O)C(=O)N(C(C)C)C2=O)sc(C)c1CC	.	-7	0	.	3	-1	.	.
C[C@@H]1CN([C@H](C)CO)C(=O)CCCn2nncc2CO[C@H]1CN(C)S(=O)(=O)c1ccccc1F	.	.	7	.	-2	.	.	.
COc1ccc(N2C[C@H](CSC)[C@@H](CC(=O)Nc3ccc(Br)cc3)C2=O)cc1	.	.	2	.	-4	.	.	.
